Laboratory results taken from ChEMBL document CHEMBL4402603, “Structure-Activity Relationship of SPOP Inhibitors against Kidney Cancer” (J Med Chem, 2020).
The source made the active and inactive calls. No cut-off for these calls is given here.

What was measured:
[1] = target: Speckle-type POZ protein (Homo sapiens) (UniProt O43791); experiment: Inhibition of SPOP signalling in human OS-RC2 cells assessed as effect of DUSP7 mRNA expression at 1 to 10 uM incubated for 12 hrs by qRT-PCR analysis; type: cell-based
[2] = target: Speckle-type POZ protein (Homo sapiens) (UniProt O43791); experiment: Inhibition of SPOP signalling in human OS-RC2 cells assessed as effect on total AKT level at 0.5 to 15 uM incubated for 12 hrs by Western blot analysis; type: cell-based
Procedure, shortened: (§1)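 Cells exposed 12 hr to inhibitor at graded concentrations, RIPA lysates normalized by BCA. 12% SDS-PAGE, nitrocellulose transfer, milk block, primary antibody at 4 °C overnight, HRP secondary, ECL. GAPDH loading control.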

[3] = target: Speckle-type POZ protein (Homo sapiens) (UniProt O43791); experiment: Binding affinity to recombinant N-terminal GST/His-tagged SPOP (unknown origin) (23 to 337 residues) expressed in Escherichia coli BL21 (DE3) assessed as change in melting temperature at 5 fold compound incubated for 15 mins by nano differential scanning fluorimetry (reference value: -1.9 degreeC)
HK-2 = experiment: Cytotoxicity against human HK2 cells assessed as reduction in cell viability incubated for 72 hrs by MTT assay; type: cell-based; conditions: HK-2, 72 h
[4] = target: Speckle-type POZ protein (Homo sapiens) (UniProt O43791); experiment: Inhibition of SPOP signalling in human A498 cells assessed as reduction in AKT phosphorylation at 0.5 to 10 uM incubated for 12 hrs by Western blot analysis; type: cell-based; procedure, shortened: as §1
[5] = target: Speckle-type POZ protein (Homo sapiens) (UniProt O43791); experiment: Inhibition of SPOP signalling in human OS-RC2 cells assessed as accumulation of DUSP7 incubated for 12 hrs by Western blot analysis; type: cell-based; procedure, shortened: as §1
[6] = target: Speckle-type POZ protein (Homo sapiens) (UniProt O43791); experiment: Binding affinity to recombinant N-terminal GST/His-tagged MATH binding domain SPOP (unknown origin) expressed in Escherichia coli BL21 (DE3) assessed as change in melting temperature at 20 fold compound incubated for 15 mins by nano differential scanning fluorimetry (reference value: -3.8 degreeC)
[7] = Solubility of compound in cell culture medium in presence of 0.2 % DMSO; type: physicochemical
Procedure, shortened: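 Solubility determined in cell culture medium containing 0.2% DMSO.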

[8] = target: Speckle-type POZ protein (Homo sapiens) (UniProt O43791); experiment: Binding affinity to recombinant N-terminal GST/His-tagged MATH binding domain SPOP (unknown origin) expressed in Escherichia coli BL21 (DE3) assessed as change in melting temperature at 10 fold compound incubated for 15 mins by nano differential scanning fluorimetry (reference value: -1.7 degreeC)
[9] = target: T1, Speckle-type POZ protein/PTEN (Homo sapiens) (UniProt P60484+O43791); experiment: Inhibition of SPOP/PTEN interaction in human HEK293T cells assessed as reduction in PTEN level incubated for 8 hrs by Western blot analysis; type: cell-based
[10] = Selectivity index, ratio of IC50 for human Hs766T to IC50 for human A498 cells
[11] = target: Speckle-type POZ protein (Homo sapiens) (UniProt O43791); experiment: Inhibition of SPOP signalling in human OS-RC2 cells assessed as effect on total ERK level at 0.5 to 15 uM incubated for 12 hrs by Western blot analysis; type: cell-based; procedure, shortened: as §1
[12] = target: Speckle-type POZ protein (Homo sapiens) (UniProt O43791); experiment: Binding affinity to recombinant N-terminal GST/His-tagged SPOP (unknown origin) MATH binding domain expressed in Escherichia coli BL21 (DE3) assessed as change in melting temperature at 5 fold compound by SYPRO Orange dye based differential scanning fluorimetry (reference value: -1.7 degreeC)
OS-RC-2 [13] = experiment: Antiproliferative activity against human OS-RC2 cells assessed as reduction in cell viability at 30 uM incubated for 72 hrs by MTT assay relative to control; type: functional; conditions: OS-RC-2, 72 h
Procedure, shortened: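 MTT read-out. Cells seeded at 1,000-2,200/well, grown 12 hr at 37 °C, then compound added for 72 hr. MTT for 4 hr, formazan dissolved in DMSO, absorbance at 490 nm. Untreated-cell OD taken as 100% proliferation; inhibition reported at 30 μM.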

[14] = target: Speckle-type POZ protein (Homo sapiens) (UniProt O43791); experiment: Inhibition of SPOP signalling in human OS-RC2 cells assessed as accumulation of PTEN incubated for 12 hrs by Western blot analysis; type: cell-based
Procedure, shortened: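 Cells treated with SPOP inhibitor at different concentrations for 12 hr, lysed in RIPA, protein by BCA. Samples run on 12% SDS-PAGE, blotted to nitrocellulose, primary antibody overnight at 4 °C, HRP secondary, ECL detection. GAPDH loading control. Triplicate experiments.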

[15] = target: T1, Speckle-type POZ protein/PTEN (Homo sapiens); experiment: Inhibition of SPOP/PTEN interaction in human A498 cells assessed as increase in SPOP level at 1 to 50 uM incubated for 20 mins by DARTS based Western blot analysis; type: cell-based
Procedure, shortened: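 DARTS. Lysates of 1×10⁶ cells in TNC buffer, 120 μg per tube, incubated with compound at 0, 1, 5, 10 or 50 μM for 20 min at rt. Pronase digestion 10 min at rt (1:1000 for A498, 1:2000 for OS-RC-2), stopped with protease inhibitors, then SPOP western blot. Triplicate experiments.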

[16] = target: Speckle-type POZ protein (Homo sapiens) (UniProt O43791); experiment: Binding affinity to recombinant N-terminal GST/His-tagged SPOP (unknown origin) (23 to 337 residues) expressed in Escherichia coli BL21 (DE3) assessed as change in melting temperature at 1 fold compound incubated for 15 mins by nano differential scanning fluorimetry (reference value: -1.9 degreeC)
[17] = target: Speckle-type POZ protein (Homo sapiens) (UniProt O43791); experiment: Inhibition of SPOP in HEK293T cells assessed as reduction in cell viability incubated for 72 hrs by MTT assay; type: cell-based
[18] = target: Speckle-type POZ protein (Homo sapiens) (UniProt O43791); experiment: Inhibition of SPOP signalling in human A498 cells assessed as effect on total ERK level at 0.5 to 10 uM incubated for 12 hrs by Western blot analysis; type: cell-based; procedure, shortened: as §1
[19] = target: Speckle-type POZ protein (Homo sapiens) (UniProt O43791); experiment: Binding affinity to recombinant N-terminal GST/His-tagged SPOP (unknown origin) MATH binding domain expressed in Escherichia coli BL21 (DE3) assessed as change in melting temperature at 10 fold compound by SYPRO Orange dye based differential scanning fluorimetry (reference value: -1.7 degreeC)
[20] = target: Speckle-type POZ protein (Homo sapiens) (UniProt O43791); experiment: Inhibition of SPOP signalling in human A498 cells assessed as accumulation of DUSP7 incubated for 12 hrs by Western blot analysis; type: cell-based; procedure, shortened: as §1
OS-RC-2 [21] = experiment: Antiproliferative activity against human OS-RC2 cells assessed as reduction in cell viability incubated for 72 hrs by MTT assay; type: functional, cell-based; conditions: OS-RC-2, 72 h
Procedure, shortened: (§2)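 MTT read-out. Cells seeded at 1,000-2,200/well, grown 12 hr at 37 °C before compound, then exposed 72 hr. MTT for 4 hr, formazan dissolved in DMSO, A490 read. Untreated cells = 100% proliferation. IC50 quantitated; mean ± SD, n = 3.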

OS-RC-2 [22] = experiment: Inhibition of colony formation in human OS-RC2 cells at 1 to 5 uM incubated for 12 days by crystal violet dye based assay; type: functional, cell-based
Procedure, shortened: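 Cells seeded at 1,000/well, grown 12 days at 37 °C, 5% CO2, medium renewed every 3 days. Fixed with 10% acetic acid/10% methanol for 15 min, stained with 1% crystal violet for 10 min.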

A498 = experiment: Antiproliferative activity against human A498 cells assessed as reduction in cell viability incubated for 72 hrs by MTT assay; type: functional, cell-based; conditions: A498, 72 h; procedure, shortened: as §2
U-251 = experiment: Cytotoxicity against human U251 cells assessed as reduction in cell viability incubated for 72 hrs by MTT assay; type: cell-based; conditions: U-251, 72 h
Procedure, shortened: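 Cells maintained in DMEM/10% FBS at 37 °C, 5% CO2. Cell proliferation quantified by MTT after 72 hr compound exposure, A490 read. Untreated cells = 100%. Mean ± SD, n = 3.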

Sequence of Speckle-type POZ protein (Homo sapiens) (O43791 whole entry, the tested form may be a part): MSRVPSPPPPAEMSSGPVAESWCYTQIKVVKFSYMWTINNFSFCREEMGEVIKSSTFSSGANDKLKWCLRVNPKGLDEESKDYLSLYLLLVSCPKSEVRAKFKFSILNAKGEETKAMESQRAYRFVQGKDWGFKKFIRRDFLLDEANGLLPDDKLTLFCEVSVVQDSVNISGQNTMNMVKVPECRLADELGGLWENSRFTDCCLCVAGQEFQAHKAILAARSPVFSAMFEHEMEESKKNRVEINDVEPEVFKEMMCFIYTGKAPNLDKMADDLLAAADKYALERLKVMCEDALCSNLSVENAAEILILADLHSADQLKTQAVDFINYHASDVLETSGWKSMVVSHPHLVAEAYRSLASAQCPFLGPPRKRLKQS
T1 sequence (O43791 whole entry, looked up): as the sequence (O43791 whole entry, the tested form may be a part) above
T1 sequence (P60484 whole entry, looked up): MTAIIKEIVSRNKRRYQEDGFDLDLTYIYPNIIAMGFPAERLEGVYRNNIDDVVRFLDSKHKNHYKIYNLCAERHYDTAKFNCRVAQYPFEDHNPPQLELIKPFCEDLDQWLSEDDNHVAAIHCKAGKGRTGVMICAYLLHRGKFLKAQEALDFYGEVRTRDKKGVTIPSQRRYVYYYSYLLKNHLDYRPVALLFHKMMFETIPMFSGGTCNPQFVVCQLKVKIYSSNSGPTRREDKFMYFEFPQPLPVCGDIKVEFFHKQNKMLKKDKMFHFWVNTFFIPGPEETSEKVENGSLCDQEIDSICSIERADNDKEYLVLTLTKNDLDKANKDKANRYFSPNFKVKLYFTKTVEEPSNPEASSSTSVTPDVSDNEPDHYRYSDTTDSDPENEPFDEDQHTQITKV

With Cc1cccn2c(=O)c3cc(C(=O)NCCN4CCN(C)CC4)c(=N)n(CCc4cccs4)c3nc12 the inhibition [1] was “inactive”, the inhibition [2] was “inactive” and the ΔTm [3] was 2.1 °C. For the same molecule, the IC50 (HK-2) was > 30 µM, the inhibition [4] was “Active” and the inhibition [5] was “Dose-dependent effect”. The ΔTm [6] was 3.5 °C, the solubility [7] was > 90 µM and the ΔTm [8] was 3.1 °C. The inhibition [9] was “Dose-dependent effect”, the “Ratio IC50” value [10] was >5 and the inhibition [11] was “inactive”. The ΔTm [12] was 3.7 °C, the inhibition at 30 µM (OS-RC-2 [13]) was 90% and the inhibition [14] was “Dose-dependent effect”. For the same molecule, the inhibition [15] was “Active”, the ΔTm [16] was 2.1 °C and the inhibition [17] was “Active”. For the same molecule, the inhibition [18] was “inactive”, the ΔTm [19] was 4 °C and the inhibition [20] was “Dose-dependent effect”. For the same molecule, the IC50 (OS-RC-2 [21]) was 3.5 µM, the inhibition (OS-RC-2 [22]) was “Active” and the IC50 (A498) was 2.1 µM. It also gave an IC50 (U-251) of 10.2 µM.
